Assay [1] relates to Rattus norvegicus. Nature of the assay: Plasma ANF Concentration in the Conscious Rat at a dose of 11.7(po)mg/kg at 1 h. Format: functional. An outline of the steps: (§1)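 Male Sprague-Dawley rats (275-390 g) received femoral artery and vein catheters under ketamine (150 mg/kg)/acepromazine and recovered for 24 h, tethered, before study conscious. ratANF(99-126) was infused at 450 ng/kg/min iv for 5 h. Baseline blood was drawn at 60 min into the infusion, then compound was given po.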

Assay [2] concerns the target T1, Angiotensin-converting enzyme (Rattus norvegicus) (UniProt P47820).
T1 sequence (whole entry): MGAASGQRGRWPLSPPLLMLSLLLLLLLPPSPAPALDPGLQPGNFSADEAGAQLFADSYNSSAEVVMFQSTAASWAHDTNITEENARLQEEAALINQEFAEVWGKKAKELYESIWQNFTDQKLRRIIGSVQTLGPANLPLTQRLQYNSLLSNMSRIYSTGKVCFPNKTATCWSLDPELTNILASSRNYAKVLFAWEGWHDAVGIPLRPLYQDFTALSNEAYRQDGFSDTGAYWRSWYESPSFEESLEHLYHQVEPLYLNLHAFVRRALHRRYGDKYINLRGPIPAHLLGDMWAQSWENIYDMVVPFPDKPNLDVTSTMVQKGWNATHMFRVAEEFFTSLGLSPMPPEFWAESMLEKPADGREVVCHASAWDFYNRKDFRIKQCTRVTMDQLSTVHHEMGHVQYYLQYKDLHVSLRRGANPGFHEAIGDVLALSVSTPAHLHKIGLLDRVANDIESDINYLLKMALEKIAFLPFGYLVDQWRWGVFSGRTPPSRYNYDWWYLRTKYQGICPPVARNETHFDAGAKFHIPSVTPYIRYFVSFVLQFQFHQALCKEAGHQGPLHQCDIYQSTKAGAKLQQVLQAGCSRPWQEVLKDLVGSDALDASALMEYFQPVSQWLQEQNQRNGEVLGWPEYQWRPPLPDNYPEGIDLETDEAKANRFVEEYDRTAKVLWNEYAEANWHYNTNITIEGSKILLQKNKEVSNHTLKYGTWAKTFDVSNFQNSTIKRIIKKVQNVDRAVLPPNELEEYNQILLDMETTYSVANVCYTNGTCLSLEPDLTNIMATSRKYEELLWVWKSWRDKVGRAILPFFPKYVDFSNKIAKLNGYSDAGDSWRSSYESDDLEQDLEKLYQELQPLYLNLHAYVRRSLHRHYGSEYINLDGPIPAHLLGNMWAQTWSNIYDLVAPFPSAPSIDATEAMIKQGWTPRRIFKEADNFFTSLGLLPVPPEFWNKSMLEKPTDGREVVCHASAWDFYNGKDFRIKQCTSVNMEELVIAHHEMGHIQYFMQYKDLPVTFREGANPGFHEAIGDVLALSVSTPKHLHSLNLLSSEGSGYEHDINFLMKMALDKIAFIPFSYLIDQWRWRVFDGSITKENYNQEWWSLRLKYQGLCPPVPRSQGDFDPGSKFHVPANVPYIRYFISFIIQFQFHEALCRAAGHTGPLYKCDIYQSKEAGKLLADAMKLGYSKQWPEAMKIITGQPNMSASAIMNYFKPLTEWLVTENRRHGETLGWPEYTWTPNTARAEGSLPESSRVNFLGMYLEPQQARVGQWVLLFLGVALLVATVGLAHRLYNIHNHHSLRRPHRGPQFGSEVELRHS
Nature of the assay: Compound was tested for plasma inhibition of Angiotensin I converting enzyme activity in the conscious rat. Expressed as Inhibition of AI pressor response at 1 hr at a dose of 11.7 mg/kg po. Format: organism-based. Also noted: dose 11.7 mg/kg. An outline of the steps:
(§2)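 Male conscious normotensive Sprague-Dawley rats (275-390 g), given femoral arterial and venous catheters under methohexital sodium (75 mg/kg ip) anesthesia. Next day, pressor responses to three angiotensin-I challenges (300 ng/kg iv) recorded by direct arterial pressure. Compound then dosed orally, and AI challenge repeated at set times. Each post-dose response compared with the mean of the three baseline responses, giving % inhibition.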

Assay [3] deals with Rattus norvegicus. The experiment in a line: Plasma ANF Concentration in the Conscious Rat at a dose of 11.7(po)mg/kg at 4 h. Format: functional. Summed up:
as §1

Assay [4] has as its target T1, Angiotensin-converting enzyme (Rattus norvegicus). Nature of the assay: Compound was tested for plasma inhibition of Angiotensin I converting enzyme activity in the conscious rat. Expressed as Inhibition of AI pressor response at 6 hr at a dose of 11.7 mg/kg po. Format: organism-based. Also noted: dose 11.7 mg/kg. Summed up: (§3)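 Male conscious normotensive Sprague-Dawley rats (275-390 g), prepared under methohexital sodium (75 mg/kg ip) with femoral arterial and venous catheters. The next day, pressor responses to three angiotensin-I challenges (300 ng/kg iv) were recorded. Compound was then given orally and angiotensin-I challenges were repeated at set times. Percent inhibition is relative to the mean of the three baseline responses.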

The test system of assay [5] is Rattus norvegicus. The experiment in a line: Plasma ANF Concentration in the Conscious Rat at a dose of 11.7(po)mg/kg at 2 h. Format: functional. Summed up: as §1
In assay [6] the test system is Rattus norvegicus. The experiment in a line: Plasma ANF Concentration in the Conscious Rat at a dose of 11.7(po)mg/kg at 0.5 h. Format: functional. Summed up:
as §1

The target of assay [7] is T1, Angiotensin-converting enzyme (Rattus norvegicus). Nature of the assay: Compound was tested for plasma inhibition of Angiotensin I converting enzyme activity in the conscious rat. Expressed as Inhibition of AI pressor response at 2 hr at a dose of 11.7 mg/kg po. Format: organism-based. On the set-up: dose 11.7 mg/kg. Summed up: as §2
Assay [8] has the same target. Nature of the assay: Compound was tested for plasma inhibition of Angiotensin I converting enzyme activity in the conscious rat. Expressed as Inhibition of AI pressor response at 4 hr at a dose of 11.7 mg/kg po. Format: organism-based. On the set-up: dose 11.7 mg/kg. Summed up: as §2
For assay [9] the target is unchanged. The experiment in a line: Compound was tested for plasma inhibition of Angiotensin I converting enzyme activity in the conscious rat. Expressed as Inhibition of AI pressor response at 2 hr at a dose of 12.4 mg/kg po. Format: organism-based. Also noted: dose 12.4 mg/kg. An outline of the steps: as §2
Assay [10] shares this target. Nature of the assay: Compound was tested for plasma inhibition of Angiotensin I converting enzyme activity in the conscious rat. Expressed as Inhibition of AI pressor response at 1 hr at a dose of 12.4 mg/kg po. Format: organism-based. Also noted: dose 12.4 mg/kg. Summed up:
as §2

Assay [11] has the same target. The experiment in a line: Compound was tested for plasma inhibition of Angiotensin I converting enzyme activity in the conscious rat. Expressed as Inhibition of AI pressor response at 6 hr at a dose of 12.4 mg/kg po. On the set-up: dose 12.4 mg/kg. Format: organism-based. Summed up: as §3
The target is the same in assay [12]. Nature of the assay: Compound was tested for plasma inhibition of Angiotensin I converting enzyme activity in the conscious rat. Expressed as Inhibition of AI pressor response at 4 hr at a dose of 12.4 mg/kg po. It is filed as organism-based. On the set-up: dose 12.4 mg/kg. Summed up: as §2
For assay [13] the target is unchanged. Nature of the assay: Compound was tested for plasma inhibition of Angiotensin I converting enzyme activity in the conscious rat. Expressed as Inhibition of AI pressor response at 2 hr at a dose of 14.4 mg/kg po. Format: organism-based. Also noted: dose 14.4 mg/kg. Summed up:
as §2

Assay [14] shares this target. Nature of the assay: Compound was tested for plasma inhibition of Angiotensin I converting enzyme activity in the conscious rat. Expressed as Inhibition of AI pressor response at 1 hr at a dose of 14.4 mg/kg po. Format: organism-based. Also noted: dose 14.4 mg/kg. An outline of the steps:
as §2

The target is the same in assay [15]. The experiment in a line: Compound was tested for plasma inhibition of Angiotensin I converting enzyme activity in the conscious rat. Expressed as Inhibition of AI pressor response at 4 hr at a dose of 14.4 mg/kg po. Format: organism-based. On the set-up: dose 14.4 mg/kg. Summed up: as §3
For assay [16] the target is unchanged. The experiment in a line: Compound was tested for plasma inhibition of Angiotensin I converting enzyme activity in the conscious rat. Expressed as Inhibition of AI pressor response at 6 hr at a dose of 14.4 mg/kg po. It is filed as organism-based. On the set-up: dose 14.4 mg/kg. Summed up: as §3
Assay [17] shares this target. The experiment in a line: Compound was tested for plasma inhibition of Angiotensin I converting enzyme activity in the conscious rat. Expressed as Inhibition of AI pressor response at 6 hr at a dose of 12.1 mg/kg po. Format: organism-based. Also noted: dose 12.1 mg/kg. An outline of the steps:
as §3

The target is the same in assay [18]. Nature of the assay: Compound was tested for plasma inhibition of Angiotensin I converting enzyme activity in the conscious rat. Expressed as Inhibition of AI pressor response at 2 hr at a dose of 12.1 mg/kg po. Also noted: dose 12.1 mg/kg. Format: organism-based. Summed up: as §2
For assay [19] the target is unchanged. Nature of the assay: Compound was tested for plasma inhibition of Angiotensin I converting enzyme activity in the conscious rat. Expressed as Inhibition of AI pressor response at 1 hr at a dose of 12.1 mg/kg po. Format: organism-based. On the set-up: dose 12.1 mg/kg. Summed up: as §2
For assay [20] the target is unchanged. The experiment in a line: Compound was tested for plasma inhibition of Angiotensin I converting enzyme activity in the conscious rat. Expressed as Inhibition of AI pressor response at 4 hr at a dose of 12.1 mg/kg po. Format: organism-based. Also noted: dose 12.1 mg/kg. An outline of the steps: as §2

For `COC(=O)[C@H](Cc1ccc(OC)cc1)NC(=O)C1(NC(=O)[C@H](SC(C)=O)C(C)C)CCCC1`, the Control in [1] stood at 337%; in assay [3], 342%; in assay [5], 263%; in assay [6] it was 279%. Moreover, the inhibition (in general, the drop in the measured response relative to a control, in per cent) in [2] stood at 97%; in assay [4], 78%; in [7] it was 90%; in assay [8], 87%.
In the case of `CC(=O)S[C@@H](C(=O)NC1(C(=O)N[C@@H](Cc2ccc(O)cc2)C(=O)OCC(C)C)CCCC1)C(C)C`, the inhibition in [9] was determined as 77%; in assay [10], 76%; in assay [11], 20%; in assay [12] it was 69%.
As for `CCOC(=O)[C@H](Cc1ccc(OC(=O)c2cccs2)cc1)NC(=O)C1(NC(=O)[C@H](SC(C)=O)C(C)C)CCCC1`, the inhibition in [13] was determined as 37%; in [14], 29%; in assay [15], 36%; in [16], 26%.
On to `CC(=O)S[C@@H](C(=O)NC1(C(=O)N[C@@H](Cc2ccc(O)cc2)C(=O)OC(C)C)CCCC1)C(C)C`, for which the inhibition in [17] was 78%; in [18], 85%; in [19] it was 67%; in assay [20], 81%.
For the compound `CCCCOC(=O)[C@H](Cc1ccc(O)cc1)NC(=O)C1(NC(=O)[C@H](SC(=O)CN2CCCCC2)C(C)C)CCCC1`, the inhibition was 55% in assay [13], 65% in [14], 50% in assay [15] and 26% in assay [16].
